Test results published in ChEMBL document CHEMBL5678817, “FTBMT, a Novel and Selective GPR52 Agonist, Demonstrates Antipsychotic-Like and Procognitive Effects in Rodents, Revealing a Potential Therapeutic Agent for Schizophrenia” (J Pharmacol Exp Ther, 2017).
The source made the active and inactive calls.

Key:
[1] = molecular target: Coagulation factor X (Homo sapiens) (UniProt P00742); test: Inhibition of factor Xa (unknown origin) at 10 uM relative to control
Method in brief: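 Binding and enzyme panel run by an outside contractor against receptors, ion channels and enzymes. Each assay used a single 10 μM test concentration, and results are expressed as percent inhibition. A negative value means stimulation of receptor activity or activation of enzyme activity.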

[2] = molecular target: Protein kinase C (PKC) (Homo sapiens) (UniProt O94806+P41743+P17252+P05129+Q05655+P05771+Q05513+Q02156+P24723+Q15139+Q04759); test: Inhibition of Protein kinase C (unknown origin) at 10 uM relative to control; format: protein assay
Method in brief: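 Enzyme activity assays from the same 98-target biochemical panel. Single test concentration of 10 µM. Read-out is % inhibition of enzyme activity relative to control; negative percentages indicate activation of the enzyme.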

[3] = molecular target: Alpha-2B adrenergic receptor (Homo sapiens) (UniProt P18089); test: Inhibition of Adrenergic alpha2B receptor (unknown origin) at 10 uM relative to control
Method in brief: (§1)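 Single-point screen at 10 μM across receptor, ion channel and enzyme binding or activity assays. Expressed as percent inhibition versus control; negative values denote stimulation.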

[4] = molecular target: Cannabinoid receptor 1 (Homo sapiens) (UniProt P21554); test: Inhibition of CB1 receptor (unknown origin) at 10 uM relative to control; method in brief: as §1
[5] = molecular target: D(2) dopamine receptor (Homo sapiens) (UniProt P14416); test: Inhibition of Dopamine D2 receptor (unknown origin) at 10 uM relative to control
Method in brief: (§2)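 Part of a 98-target external biochemical selectivity panel that used radioligand/receptor binding-type assays. Compound tested once at 10 µM. Results are reported as % inhibition versus control; negative values mean stimulation of receptor activity.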

[6] = molecular target: D(3) dopamine receptor (Homo sapiens) (UniProt P35462); test: Inhibition of Dopamine D3 receptor (unknown origin) at 10 uM relative to control; method in brief: as §2
[7] = molecular target: Histamine H2 receptor (Homo sapiens) (UniProt P25021); test: Inhibition of Histamine H2 receptor (unknown origin) at 10 uM relative to control; method in brief: as §2
[8] = molecular target: 5-hydroxytryptamine receptor 2B (Homo sapiens) (UniProt P41595); test: Inhibition of Serotonin 5-HT2B receptor (unknown origin) at 10 uM relative to control; method in brief: as §2
[9] = Toxicity in ICR mouse assessed as catelepsy upto 100 mg/kg, po measured for 60 mins by bar test; format: organism-based; conditions: in vivo, 1 h
Method in brief: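 Male ICR mice (6–7 weeks) were dosed orally 60 min before testing. Forepaws were placed on a 2 mm bar set 6.5 cm high, and time on the bar was recorded with a 30 s cutoff. Each mouse was tested three times and the times averaged. n = 5–6.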

Mus musculus [10] = test: Antipsychotic activity in C57BL/6N mouse assessed as increase in c-fos mRNA expression at 3 to 100 mg/kg, po measured for 1 hr by qPCR analysis; format: functional, organism-based; conditions: dose 3-100 mg/kg
Method in brief: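 Mice dosed orally at 3–100 mg/kg or vehicle. Tissues taken 1 h post-dose, NAc shell and striatum dissected, frozen on dry ice. IEG mRNA quantified by qPCR (absolute or ΔΔCt); n = 5–6; mean ± SEM.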

Mus musculus [11] = test: Antipsychotic activity in C57BL/6N mouse assessed as increase in c-fos positive cells in medial prefrontal cortex at 30 mg/kg, po measured for 2 hrs by immunohistochemistry analysis; format: functional, organism-based

Chain of Histamine H2 receptor (Homo sapiens) (P25021 whole entry): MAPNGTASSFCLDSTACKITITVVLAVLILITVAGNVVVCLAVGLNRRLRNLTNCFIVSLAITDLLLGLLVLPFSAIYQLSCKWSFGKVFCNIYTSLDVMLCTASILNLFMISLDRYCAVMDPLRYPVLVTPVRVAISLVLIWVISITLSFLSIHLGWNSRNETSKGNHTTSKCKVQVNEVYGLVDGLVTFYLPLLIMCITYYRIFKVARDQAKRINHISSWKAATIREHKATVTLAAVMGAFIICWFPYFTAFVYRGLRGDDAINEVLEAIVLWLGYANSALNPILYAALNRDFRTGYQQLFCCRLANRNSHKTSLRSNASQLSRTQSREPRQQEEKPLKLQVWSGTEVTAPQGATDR
Chain of Cannabinoid receptor 1 (Homo sapiens) (P21554 whole entry): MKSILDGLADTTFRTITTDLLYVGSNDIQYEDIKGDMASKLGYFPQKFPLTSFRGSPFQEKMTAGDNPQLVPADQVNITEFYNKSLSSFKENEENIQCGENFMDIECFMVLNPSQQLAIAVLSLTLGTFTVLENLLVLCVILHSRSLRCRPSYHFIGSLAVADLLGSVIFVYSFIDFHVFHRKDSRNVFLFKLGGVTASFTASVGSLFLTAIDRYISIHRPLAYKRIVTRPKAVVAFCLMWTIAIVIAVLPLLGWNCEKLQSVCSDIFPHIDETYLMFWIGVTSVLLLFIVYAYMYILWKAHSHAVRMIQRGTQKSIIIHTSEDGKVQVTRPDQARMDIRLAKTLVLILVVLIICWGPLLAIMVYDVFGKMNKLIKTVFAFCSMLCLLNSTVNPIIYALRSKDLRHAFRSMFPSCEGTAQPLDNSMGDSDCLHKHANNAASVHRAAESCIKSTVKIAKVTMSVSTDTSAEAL
Chain of D(2) dopamine receptor (Homo sapiens) (P14416 whole entry): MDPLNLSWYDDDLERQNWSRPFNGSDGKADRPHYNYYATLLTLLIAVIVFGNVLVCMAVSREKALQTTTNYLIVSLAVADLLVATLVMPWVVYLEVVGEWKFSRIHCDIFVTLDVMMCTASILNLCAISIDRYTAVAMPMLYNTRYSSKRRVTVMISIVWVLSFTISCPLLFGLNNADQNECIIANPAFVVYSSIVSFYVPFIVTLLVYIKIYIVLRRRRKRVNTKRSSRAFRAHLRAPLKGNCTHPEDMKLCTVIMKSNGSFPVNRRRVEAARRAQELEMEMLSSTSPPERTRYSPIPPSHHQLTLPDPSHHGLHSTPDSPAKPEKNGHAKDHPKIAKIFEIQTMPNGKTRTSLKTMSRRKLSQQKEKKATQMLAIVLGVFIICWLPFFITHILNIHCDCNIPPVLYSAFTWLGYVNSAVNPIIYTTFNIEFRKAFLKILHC
Chain of Alpha-2B adrenergic receptor (Homo sapiens) (P18089 whole entry): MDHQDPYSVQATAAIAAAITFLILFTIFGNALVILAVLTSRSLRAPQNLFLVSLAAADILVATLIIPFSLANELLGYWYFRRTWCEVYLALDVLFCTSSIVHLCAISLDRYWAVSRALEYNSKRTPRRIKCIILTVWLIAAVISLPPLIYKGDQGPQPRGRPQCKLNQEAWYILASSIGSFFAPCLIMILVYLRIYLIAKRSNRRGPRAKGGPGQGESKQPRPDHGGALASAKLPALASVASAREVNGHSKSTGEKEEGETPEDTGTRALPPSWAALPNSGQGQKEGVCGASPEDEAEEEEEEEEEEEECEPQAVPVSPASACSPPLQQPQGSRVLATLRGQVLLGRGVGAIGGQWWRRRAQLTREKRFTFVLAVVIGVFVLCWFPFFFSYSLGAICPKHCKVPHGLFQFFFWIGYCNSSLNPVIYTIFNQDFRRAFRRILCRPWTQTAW
Chain of 5-hydroxytryptamine receptor 2B (Homo sapiens) (P41595 whole entry): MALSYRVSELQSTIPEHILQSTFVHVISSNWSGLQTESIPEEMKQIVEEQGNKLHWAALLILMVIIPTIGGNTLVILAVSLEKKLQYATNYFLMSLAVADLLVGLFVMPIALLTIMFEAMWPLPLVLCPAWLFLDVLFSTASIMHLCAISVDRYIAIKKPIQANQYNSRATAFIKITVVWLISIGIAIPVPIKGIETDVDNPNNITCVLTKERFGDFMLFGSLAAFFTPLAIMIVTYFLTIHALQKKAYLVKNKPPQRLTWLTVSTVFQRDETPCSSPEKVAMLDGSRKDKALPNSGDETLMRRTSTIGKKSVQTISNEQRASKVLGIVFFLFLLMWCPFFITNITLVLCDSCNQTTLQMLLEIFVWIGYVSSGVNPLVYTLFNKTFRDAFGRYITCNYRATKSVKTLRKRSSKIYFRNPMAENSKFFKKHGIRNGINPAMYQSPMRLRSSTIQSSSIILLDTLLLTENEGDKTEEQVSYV
Chain of D(3) dopamine receptor (Homo sapiens) (P35462 whole entry): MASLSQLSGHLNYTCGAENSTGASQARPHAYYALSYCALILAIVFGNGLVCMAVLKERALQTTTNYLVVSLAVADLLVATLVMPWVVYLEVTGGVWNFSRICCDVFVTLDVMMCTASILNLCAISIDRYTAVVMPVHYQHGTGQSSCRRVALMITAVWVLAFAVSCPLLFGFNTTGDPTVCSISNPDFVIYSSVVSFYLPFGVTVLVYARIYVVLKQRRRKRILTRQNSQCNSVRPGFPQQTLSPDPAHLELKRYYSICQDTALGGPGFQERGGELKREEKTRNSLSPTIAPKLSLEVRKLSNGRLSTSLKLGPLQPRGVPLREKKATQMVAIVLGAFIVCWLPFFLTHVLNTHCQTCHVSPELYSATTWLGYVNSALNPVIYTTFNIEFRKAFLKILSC
Chain of Coagulation factor X (Homo sapiens) (P00742 41-179 limits assumed): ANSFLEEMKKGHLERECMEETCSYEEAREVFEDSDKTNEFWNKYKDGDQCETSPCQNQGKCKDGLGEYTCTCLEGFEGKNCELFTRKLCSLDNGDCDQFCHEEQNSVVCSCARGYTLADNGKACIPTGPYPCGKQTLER
Chain of Coagulation factor X (Homo sapiens) (P00742 235-488 limits assumed): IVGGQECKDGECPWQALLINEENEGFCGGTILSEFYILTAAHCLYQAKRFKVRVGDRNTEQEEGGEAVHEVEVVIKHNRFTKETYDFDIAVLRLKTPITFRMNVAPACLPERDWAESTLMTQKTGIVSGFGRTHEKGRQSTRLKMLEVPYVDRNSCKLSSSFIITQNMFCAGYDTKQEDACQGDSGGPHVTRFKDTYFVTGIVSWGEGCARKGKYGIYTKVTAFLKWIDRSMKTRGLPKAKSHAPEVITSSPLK

**Q.** Which results are given for Cc1cc(-n2nc(Cc3cc(F)cc(C(F)(F)F)c3)nc2C)ccc1C(N)=O [TP-024]?
**A.** inhibition [1]: -4%; inhibition [2]: -5%; inhibition [3]: 5%; inhibition [4]: -4%; inhibition [5]: 5%; inhibition [6]: 8%; inhibition [7]: 2%; inhibition [8]: 6%; Activity [9]: Non-Toxic; Activity (Mus musculus [10]): Active; Activity (Mus musculus [11]): Active
